Key:
Thromboxane A2 receptor [1] = biological target: T1, Thromboxane A2 receptor (Homo sapiens, UniProt P21731); test: Activity at TPalpha (short isoform) receptor expressed in HEK293 cells assessed as ability to antagonize U46619-mediated calcium ion mobilization; format: functional, cell-based
T1 sequence (P21731 whole entry): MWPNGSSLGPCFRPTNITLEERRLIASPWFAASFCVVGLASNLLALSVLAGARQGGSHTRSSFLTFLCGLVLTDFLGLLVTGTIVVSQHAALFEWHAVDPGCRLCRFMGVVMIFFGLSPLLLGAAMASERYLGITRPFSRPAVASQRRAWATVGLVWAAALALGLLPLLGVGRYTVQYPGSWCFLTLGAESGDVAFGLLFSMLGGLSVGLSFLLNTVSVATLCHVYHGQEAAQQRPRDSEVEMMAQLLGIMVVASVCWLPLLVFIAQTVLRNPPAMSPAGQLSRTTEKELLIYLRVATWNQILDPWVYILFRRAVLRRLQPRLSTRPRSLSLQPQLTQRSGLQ
Summary of the method: (§1)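 HEK293 cells stably overexpressing human TPα or TPβ. Cells were loaded 1 h with Fluo-4/AM (5 µg/mL) and washed in Krebs-HEPES pH 7.4 (150 000 cells/well). Compound (10^-5 to 10^-8 M final) was added 10 min before 1 µM U46619. Fluo-4 signal was calibrated by Triton X-100 and then EGTA (Kd 385 nM) for [Ca2+]i. IC50 is the concentration halving the [Ca2+]i rise.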

Thromboxane A2 receptor [2] = biological target: T1, Thromboxane A2 receptor; test: Displacement of [3H]SQ29,548 from TPalpha receptor (short isoform) expressed in COS7 cells
[3] = biological target: T2, Thromboxane A2 receptor (Homo sapiens) (UniProt P21731); test: Selectivity index, IC50 for TPalpha/IC50 for TPbeta in COS7 cells; format: cell-based; settings: COS-7
T2 sequence (whole entry): T1 sequence (P21731 whole entry)
Summary of the method: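 Binding used 5 × 10^5 cells in 25 mM HEPES/125 mM NaCl/10 µM indomethacin, pH 7.4, with 10 nM [3H]SQ29,548 and compound at 10^-6 to 10^-11 M, in triplicate, for 30 min at 37 °C. Nonspecific binding: 10 µM unlabeled SQ29,548. Bound ligand was counted after filtration. Index = IC50 TPα/IC50 TPβ.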

[4] = biological target: T2, Thromboxane A2 receptor (Homo sapiens); test: Selectivity index, IC50 for TPalpha/IC50 for TPbeta in HEK293 cells; format: functional, cell-based
Summary of the method: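 Ratio of IC50 TPα to IC50 TPβ, both from the calcium assay in stably transfected HEK293 cells. Fluo-4-loaded cells were preincubated 10 min with compound (10^-5 to 10^-8 M), then stimulated with 1 µM U46619. IC50 is the concentration inhibiting 50% of the [Ca2+]i rise.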

Thromboxane A2 receptor [5] = biological target: T1, Thromboxane A2 receptor; test: Displacement of [3H]SQ-29548 from TPbeta receptor (long isoform) expressed in COS7 cells
[6] = biological target: T2, Thromboxane A2 receptor (Homo sapiens); test: Displacement of [3H]SQ-29548 from TPbeta receptor (long isoform) expressed in COS7 cells at 1 nM; settings: COS-7
Thromboxane A2 receptor [7] = biological target: T1, Thromboxane A2 receptor; test: Activity at TPbeta (long isoform) receptor expressed in HEK293 cells assessed as ability to antagonize U46619-mediated calcium ion mobilization; format: functional, cell-based; summary of the method: as §1
[8] = biological target: T2, Thromboxane A2 receptor (Homo sapiens); test: Displacement of [3H]SQ29,548 from TPalpha receptor (short isoform) expressed in COS7 cells at 1 nM; settings: COS-7
[9] = biological target: T2, Thromboxane A2 receptor (Homo sapiens); test: Displacement of [3H]SQ-29548 from TPbeta receptor (long isoform) expressed in COS7 cells at 1 uM; format: cell-based; settings: COS-7
[10] = biological target: T2, Thromboxane A2 receptor (Homo sapiens); test: Displacement of [3H]SQ29,548 from TPalpha receptor (short isoform) expressed in COS7 cells at 1 uM; format: cell-based; settings: COS-7

## CCCCCNC(=O)NS(=O)(=O)c1cc([N+](=O)[O-])ccc1Nc1cc(C)cc(C)c1
Thromboxane A2 receptor [1]
  IC50: 0.538 µM
Thromboxane A2 receptor [2]
  IC50: 0.00108 µM
[3]
  Ratio IC50: 1.55
[4]
  Ratio IC50: 7.03
Thromboxane A2 receptor [5]
  IC50: 0.0007 µM
[6]
  Activity: 49.7%
Thromboxane A2 receptor [7]
  IC50: 0.0765 µM
[8]
  Activity: 49.7%

## Cc1ccc(Oc2ccc([N+](=O)[O-])cc2S(=O)(=O)NC(=O)NC(C)(C)C)cc1
Thromboxane A2 receptor [1]
  IC50: 0.0583 µM
Thromboxane A2 receptor [2]
  IC50: 0.00126 µM
[3]
  Ratio IC50: 0.71
[4]
  Ratio IC50: 1.01
Thromboxane A2 receptor [5]
  IC50: 0.00177 µM
[6]
  Activity: 44.7%
Thromboxane A2 receptor [7]
  IC50: 0.0576 µM
[8]
  Activity: 53.3%

## Cc1ccc(Nc2ccc([N+](=O)[O-])cc2S(=O)(=O)NC(=O)NC2CCCCC2)cc1
[6]
  Activity: 29%
[8]
  Activity: 31.1%

## Cc1cc(Nc2ccc([N+](=O)[O-])cc2S(=O)(=O)NC(=O)NC(C)(C)C)ccc1Br
[6]
  Activity: 25%
[8]
  Activity: 28.5%

## CCCCCNC(=O)NS(=O)(=O)c1cc([N+](=O)[O-])ccc1Nc1ccc(C)cc1C
[6]
  Activity: 39.9%
[8]
  Activity: 42.3%

## CCCCCNC(=O)NS(=O)(=O)c1cc([N+](=O)[O-])ccc1Nc1ccc(C)c(C)c1
[6]
  Activity: 48.7%
[8]
  Activity: 40.1%

## CCCCC/N=C(\NC#N)NS(=O)(=O)c1cc([N+](=O)[O-])ccc1Nc1cc(C)cc(C)c1
[6]
  Activity: 53.4%
[8]
  Activity: 48%

## CCC(C)NC(=O)NS(=O)(=O)c1cc([N+](=O)[O-])ccc1Nc1ccc(C)cc1 (stereo not drawn)
[9]
  Activity: 40.4%
[10]
  Activity: 40.7%

## CCCCCNC(=O)NS(=O)(=O)c1cc([N+](=O)[O-])ccc1Sc1ccccc1C
[6]
  Activity: 32.7%
[8]
  Activity: 33.4%

## CCCCC/N=C(\NC#N)NS(=O)(=O)c1cc([N+](=O)[O-])ccc1Nc1ccc(C)cc1
[6]
  Activity: 27.2%
[8]
  Activity: 25.5%

## Cc1ccc(Oc2ccc([N+](=O)[O-])cc2S(=O)(=O)NC(=O)NC2CCCCC2)cc1
Thromboxane A2 receptor [1]
  IC50: 0.601 µM
Thromboxane A2 receptor [2]
  IC50: 0.00152 µM
[3]
  Ratio IC50: 1.93
[4]
  Ratio IC50: 8.56
Thromboxane A2 receptor [5]
  IC50: 0.00079 µM
[6]
  Activity: 51.9%
Thromboxane A2 receptor [7]
  IC50: 0.0702 µM
[8]
  Activity: 49.8%

## CC(C)(C)NC(=O)NS(=O)(=O)c1cc([N+](=O)[O-])ccc1Sc1ccc(Cl)cc1
[6]
  Activity: 31.7%
[8]
  Activity: 32.5%

## CCCCCNC(=O)NS(=O)(=O)c1cc([N+](=O)[O-])ccc1Nc1c(C)cc(C)cc1C
[6]
  Activity: 27.5%
[8]
  Activity: 27.9%

## CCCCCCCNC(=O)NS(=O)(=O)c1cc([N+](=O)[O-])ccc1NC1CCCCC1
Thromboxane A2 receptor [1]
  IC50: 0.0929 µM
Thromboxane A2 receptor [2]
  IC50: 0.0025 µM
[3]
  Ratio IC50: 0.93
[4]
  Ratio IC50: 1.67
Thromboxane A2 receptor [5]
  IC50: 0.00268 µM
[6]
  Activity: 36.4%
Thromboxane A2 receptor [7]
  IC50: 0.0555 µM
[8]
  Activity: 29.5%

## Cc1cccc(C)c1Nc1ccc([N+](=O)[O-])cc1S(=O)(=O)NC(=O)NC(C)(C)C
Thromboxane A2 receptor [1]
  IC50: 0.0569 µM
Thromboxane A2 receptor [2]
  IC50: 0.00078 µM
[3]
  Ratio IC50: 1.4
[4]
  Ratio IC50: 1.85
Thromboxane A2 receptor [5]
  IC50: 0.00056 µM
[6]
  Activity: 46.3%
Thromboxane A2 receptor [7]
  IC50: 0.0308 µM
[8]
  Activity: 46.4%

## CCCCNC(=O)NS(=O)(=O)c1cc([N+](=O)[O-])ccc1Oc1ccc(C)cc1
Thromboxane A2 receptor [1]
  IC50: 0.558 µM
Thromboxane A2 receptor [2]
  IC50: 0.00074 µM
[3]
  Ratio IC50: 1.05
[4]
  Ratio IC50: 10.6
Thromboxane A2 receptor [5]
  IC50: 0.0007 µM
[6]
  Activity: 56%
Thromboxane A2 receptor [7]
  IC50: 0.0529 µM
[8]
  Activity: 55.7%

## CCCCCNC(=O)NS(=O)(=O)c1cc([N+](=O)[O-])ccc1Oc1ccc(C)cc1
Thromboxane A2 receptor [1]
  IC50: 0.139 µM
Thromboxane A2 receptor [2]
  IC50: 0.00263 µM
[3]
  Ratio IC50: 4.02
[4]
  Ratio IC50: 2.52
Thromboxane A2 receptor [5]
  IC50: 0.00065 µM
[6]
  Activity: 48.5%
Thromboxane A2 receptor [7]
  IC50: 0.0554 µM
[8]
  Activity: 35.5%

## CCCCCNC(=O)NS(=O)(=O)c1cc([N+](=O)[O-])ccc1Nc1cccc(C)c1C
[6]
  Activity: 39%
[8]
  Activity: 44.6%

From ChEMBL document CHEMBL1148650, “Synthesis and pharmacological evaluation of novel nitrobenzenic thromboxane modulators as antiplatelet agents acting on both the alpha and beta isoforms of the human thromboxane receptor” (J Med Chem, 2006)
